Laboratory results as given in ChEMBL document CHEMBL2163334, “Discovery of highly potent and selective pan-Aurora kinase inhibitors with enhanced in vivo antitumor therapeutic index” (J Med Chem, 2012).

Assays:
[1] = test system: HCT-116; assay: Antiproliferative activity against human HCT116 cells after 72 hrs by BrdU-based ELISA; type: functional, cell-based; settings: HCT-116, 72 h
Outline: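 HCT-116 cells in McCoy's 5A with 10% FBS and pen/strep, seeded 800 cells/well, left overnight at 37 °C, 5% CO2. Nine-point 3-fold serial dilutions in DMSO added for 72 h; BrdU colorimetric ELISA read at 450 and 690 nm. IC50 is the concentration halving proliferation; duplicate runs averaged.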

[2] = biological target: T1, Aurora kinase B (Homo sapiens, UniProt Q96GD4); assay: Inhibition of Aurora kinase B-mediated histone H3 Ser10 phosphorylation in human HCT116 cells after 2 hrs by sandwich ELISA; type: cell-based, HCT-116
Outline: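 HCT-116 cells seeded 4 × 10⁴/well, 4-6 h at 37 °C, then arrested overnight (16-18 h) with nocodazole at 66 ng/mL final. Treated 2 h with nine-point 3-fold dilutions in DMSO; lysed with phosphatase inhibitor, phospho-H3 (Ser10) sandwich ELISA read at 450 nm. IC50 = 50% inhibition of phosphorylation; duplicate runs averaged.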

[3] = biological target: T2, Aurora kinase A (Homo sapiens, UniProt O14965); assay: Binding affinity to Aurora kinase A catalytic domain by competition binding assay
T2 sequence (O14965 whole entry): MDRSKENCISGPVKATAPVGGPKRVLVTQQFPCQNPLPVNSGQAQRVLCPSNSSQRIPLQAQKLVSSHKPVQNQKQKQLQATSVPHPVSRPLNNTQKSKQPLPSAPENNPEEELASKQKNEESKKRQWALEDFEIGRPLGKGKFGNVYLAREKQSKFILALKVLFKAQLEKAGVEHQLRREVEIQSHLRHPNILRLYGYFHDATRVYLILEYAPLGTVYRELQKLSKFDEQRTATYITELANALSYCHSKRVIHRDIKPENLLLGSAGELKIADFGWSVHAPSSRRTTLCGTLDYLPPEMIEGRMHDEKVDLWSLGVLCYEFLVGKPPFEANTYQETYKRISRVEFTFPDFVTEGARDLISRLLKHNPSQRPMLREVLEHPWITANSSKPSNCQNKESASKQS

[4] = Clearance in Sprague-Dawley rat at 1 mg/kg, iv administered using PEG400/water as vehicle; type: ADME, organism-based; set-up: dose 1 mg/kg, route intravenous; settings: in vivo
Outline: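 SD rats fasted overnight, given 1 mg/kg iv in PEG400/water (3:1, v/v); three per arm. Blood into K3 EDTA at 5, 15, 30 min, 1, 2, 4, 6, 24 h, spun at 4 °C; plasma extracted with six volumes acetonitrile plus internal standard and quantified by LC-MS/MS (C8 column, formic acid/ACN gradient).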

[5] = biological target: T1, Aurora kinase B; assay: Binding affinity to Aurora kinase B catalytic domain by competition binding assay

T1 sequence (Q96GD4 whole entry): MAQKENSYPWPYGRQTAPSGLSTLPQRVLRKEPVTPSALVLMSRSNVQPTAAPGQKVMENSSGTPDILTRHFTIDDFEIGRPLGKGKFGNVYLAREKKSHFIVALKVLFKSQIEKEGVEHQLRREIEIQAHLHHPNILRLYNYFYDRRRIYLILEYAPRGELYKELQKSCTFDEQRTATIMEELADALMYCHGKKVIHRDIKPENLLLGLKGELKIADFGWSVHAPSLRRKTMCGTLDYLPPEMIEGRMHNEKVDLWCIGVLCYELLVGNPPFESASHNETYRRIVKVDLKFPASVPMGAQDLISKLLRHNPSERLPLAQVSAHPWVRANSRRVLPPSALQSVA

Row | Structure (SMILES) | IC50 [1] [nM] | IC50 [2] [nM] | Kd [3] [nM] | clearance [4] [mL/min/kg] | Kd [5] [nM]
1 | Cc1cc(Nc2nc(Sc3ccc(NC(=O)CN4CC[C@@H](C(=O)NC(C)(C)C)C4)cc3)nn3cccc23)n[nH]1 | 1 | 6.2 | 5.6 | 48 | 3.1
2 | Cc1cc(Nc2nc(Sc3ccc(NC(=O)CN4CC[C@@H](NS(C)(=O)=O)C4)cc3)nn3cccc23)n[nH]1 | 270 | 362 | 12.3 |  | 3.2
3 | Cc1cc(Nc2nc(Sc3ccc(NC(=O)CN4CC[C@@H](C(=O)NCCN5CCOCC5)C4)cc3)nn3cccc23)n[nH]1 | 19 | 63.2 | 6.3 |  | 2.9
4 | Cc1cc(Nc2nc(Sc3ccc(NC(=O)CN4CC[C@@H](S(=O)(=O)C(C)(C)C)C4)cc3)nn3cccc23)n[nH]1 | 9.2 | 28.6 | 4 |  | 4.3
5 | Cc1cc(Nc2nc(Sc3ccc(NC(=O)CN4CC[C@H](O)C4)cc3)nn3cccc23)n[nH]1 | 227 | 420 | 39 |  | 14.8
6 | Cc1cc(Nc2nc(Sc3ccc(NC(=O)CN4CC[C@@H](C(=O)Nc5ccc(F)cc5)C4)cc3)nn3cccc23)n[nH]1 | 3.8 | 42.2 | 19.5 |  | 6.9
7 | Cc1cc(Nc2nc(Sc3ccc(NC(=O)CN4CC[C@@H](OCCO)C4)cc3)nn3cccc23)n[nH]1 | 5 | 13 | 4.5 |  | 1.7
8 | Cc1cc(Nc2nc(Sc3ccc(NC(=O)CN4CC[C@@H](O)C4)cc3)nn3cccc23)n[nH]1 | 74 | 103 | 10.5 |  | 6.6
9 | Cc1cc(Nc2nc(Sc3ccc(NC(=O)CN4CC[C@@H](OCCN5CCOCC5)C4)cc3)nn3cccc23)n[nH]1 | 17.8 | 43.4 | 11 |  | 6.6
10 | Cc1cc(Nc2nc(Sc3ccc(NC(=O)CN4CC[C@@H](C(=O)NCC(F)(F)F)C4)cc3)nn3cccc23)n[nH]1 | 0.9 | 7 | 2.5 | 35 | 2.2
11 | Cc1cc(Nc2nc(Sc3ccc(NC(=O)CN4CC[C@@H](OC(C)(C)C)C4)cc3)nn3cccc23)n[nH]1 | 2.6 | 8.9 | 25 |  | 3.6
12 | Cc1cc(Nc2nc(Sc3ccc(NC(=O)CN4CCC(C(=O)C(C)(C)C)C4)cc3)nn3cccc23)n[nH]1 (racemic) | 12.5 | 44.8 | 16.9 |  | 6.1

The remaining compounds from weak to strong by IC50 [1], led by results:

Row | IC50 [1] [nM] | IC50 [2] [nM] | Kd [3] [nM] | clearance [4] [mL/min/kg] | Kd [5] [nM] | Structure (SMILES)
13 | 105 | 293 | 4 |  | 3.7 | Cc1cc(Nc2nc(Sc3ccc(NC(=O)CN4CC[C@@H](C(=O)N5CCC(O)CC5)C4)cc3)nn3cccc23)n[nH]1
14 | 46.5 | 114 | 13.1 |  | 5.7 | Cc1cc(Nc2nc(Sc3ccc(NC(=O)CN4CC[C@@H](NC(=O)C(C)C)C4)cc3)nn3cccc23)n[nH]1
15 | 29.8 | 169 | 12.5 |  | 2.9 | Cc1cc(Nc2nc(Sc3ccc(NC(=O)CN4CC[C@@H](OCCN5CCN(C)CC5)C4)cc3)nn3cccc23)n[nH]1
16 | 19.3 | 94.5 | 25.2 |  | 14.2 | Cc1cc(Nc2nc(Sc3ccc(NC(=O)CN4CC[C@@H](SC(C)(C)C)C4)cc3)nn3cccc23)n[nH]1
17 | 16.7 | 37.6 | 10.1 |  | 1.9 | Cc1cc(Nc2nc(Sc3ccc(NC(=O)CN4CC[C@H](C(=O)N5CCCC5)C4)cc3)nn3cccc23)n[nH]1
18 | 10.8 | 27.1 | 5.1 |  | 3.7 | Cc1cc(Nc2nc(Sc3ccc(NC(=O)CN4CC[C@@H](OCCCN5CCOCC5)C4)cc3)nn3cccc23)n[nH]1
19 | 3.9 | 14.6 | 4 |  | 2.6 | Cc1cc(Nc2nc(Sc3ccc(NC(=O)CN4CC[C@@H](C(=O)N5CCOCC5)C4)cc3)nn3cccc23)n[nH]1
20 | 3.4 | 11.9 | 2.8 |  | 3.1 | Cc1cc(Nc2nc(Sc3ccc(NC(=O)CN4CC[C@@H]([S+]([O-])C(C)(C)C)C4)cc3)nn3cccc23)n[nH]1 (stereo partly drawn)
21 | 3.2 | 10 | 6.4 |  | 2.9 | Cc1cc(Nc2nc(Sc3ccc(NC(=O)CN4CC[C@@H](C(=O)N5CCCCC5)C4)cc3)nn3cccc23)n[nH]1
22 | 3.1 | 6.2 | 11.5 | 62 | 3.1 | COCCO[C@@H]1CCN(CC(=O)Nc2ccc(Sc3nc(Nc4cc(C)[nH]n4)c4cccn4n3)cc2)C1
23 | 2.9 | 9 | 8.8 |  | 2.4 | Cc1cc(Nc2nc(Sc3ccc(NC(=O)CN4CCC(C(=O)N5CCCC5)C4)cc3)nn3cccc23)n[nH]1 (racemic)
24 | 2.2 | 6.3 | 6.3 |  | 2.5 | Cc1cc(Nc2nc(Sc3ccc(NC(=O)CN4CC[C@@H](C(=O)N5CCCC5)C4)cc3)nn3cccc23)n[nH]1
25 | 1.3 | 9.3 | 4.2 |  | 3.3 | Cc1cc(Nc2nc(Sc3ccc(NC(=O)CN4CC[C@@H](C(=O)NC5CCC5)C4)cc3)nn3cccc23)n[nH]1
